This passage reports inhibition and IC50 results from ChEMBL document CHEMBL3045523, “The limonoids and their antitobacco mosaic virus (TMV) activities from Munronia unifoliolata Oliv” (J Agric Food Chem, 2012).

Values after ≈ are worked out from the molar mass of the structure shown.

A word on the inhibition: it is the share of the control response that was lost under treatment. One may read the IC50 as the concentration needed to halve the response being measured. Read a low IC50 as inhibition by little substance.

Assay [1] concerns Tobacco mosaic virus. Nature of the assay: Inhibition of Tobacco mosaic virus (TMV) infection in Nicotiana glutinosa assessed as infection inhibition rate at 30 ug/ml after 3 to 4 days by half-leaf method. Type of assay: functional. Summed up: (§1)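 Half-leaf protective assay on Nicotiana glutinosa local-lesion host at the 4–5 leaf stage. TMV U1, purified and diluted to 30 μg/mL in 0.01 M PBS, was mixed with compound solution (DMSO stock diluted in water) for 30 min. The mix was rubbed onto the left leaf half, with virus plus DMSO on the right half. Local lesions were counted 3–4 days later; three repetitions.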

The test system of assay [2] is Tobacco mosaic virus. Put plainly: Inhibition of Tobacco mosaic virus (TMV) infection in Nicotiana glutinosa at 200 ug/ml after 3 to 4 days by half-leaf method. Type of assay: functional. Summed up: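 Curative half-leaf test on N. glutinosa. Leaves were mechanically inoculated with purified TMV U1 (30 μg/mL). After 2 h, compound (DMSO stock in water) was applied to the left half and DMSO to the right half. Lesions were counted after 3–4 days. Values are mean ± SD, n = 3.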

Assay [3] relates to Tobacco mosaic virus. Put plainly: Inhibition of Tobacco mosaic virus (TMV) infection in Nicotiana glutinosa assessed as infection inhibition rate at 20 ug/ml after 3 to 4 days by half-leaf method. The assay is classed as functional. In outline:
as §1

Assay [4] concerns Tobacco mosaic virus. Nature of the assay: Inhibition of Tobacco mosaic virus (TMV) infection in Nicotiana glutinosa assessed as infection inhibition rate at 15 ug/ml after 3 to 4 days by half-leaf method. Type of assay: functional. Summed up: as §1
In assay [5] the test system is Tobacco mosaic virus. Nature of the assay: Inhibition of Tobacco mosaic virus (TMV) infection in Nicotiana glutinosa assessed as infection inhibition rate at 25 ug/ml after 3 to 4 days by half-leaf method. Type of assay: functional. In outline: as §1
The test system of assay [6] is Tobacco mosaic virus. Nature of the assay: Inhibition of Tobacco mosaic virus (TMV) infection in Nicotiana glutinosa assessed as infection inhibition rate at 5 ug/ml after 3 to 4 days by half-leaf method. The assay is classed as functional. Summed up: as §1
In assay [7] the test system is Tobacco mosaic virus. Nature of the assay: Inhibition of Tobacco mosaic virus (TMV) infection in Nicotiana glutinosa assessed as infection inhibition rate at 10 ug/ml after 3 to 4 days by half-leaf method. The assay is classed as functional. In outline: as §1
The test system of assay [8] is Tobacco mosaic virus. Put plainly: Inhibition of Tobacco mosaic virus (TMV) infection in Nicotiana tabacum cv. K326 at 30 ug/ml by DAS-ELISA method. Type of assay: functional. Summed up: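 Leaf-disk test in N. tabacum cv. K326. Leaves were inoculated with TMV (30 μg/mL), and 1 cm disks were cut after 72 h. Disks were floated on compound, DMSO (negative) or mock solutions at 28 °C for 48 h. Virus in disks was measured by DAS-ELISA at OD405 against a TMV standard curve (0.23–3.75 μg/mL). Inhibition = (1 − treated/negative-control TMV) × 100%.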
Background: In an ELISA, binding on a coated surface is turned into a signal by an enzyme label.

Assay [9] deals with Tobacco mosaic virus. Nature of the assay: Inhibition of Tobacco mosaic virus (TMV) infection in Nicotiana glutinosa after 3 to 4 days by half-leaf method. The assay is classed as functional, organism-based. Summed up:
as §1

Regarding `CC(=O)O[C@H]1C[C@@H](OC(C)=O)[C@@]2(C)CO[C@H]3[C@@H](O)[C@@]4(C)C5=CC[C@@H](c6ccoc6)[C@]5(C)CC[C@@H]4[C@]1(C)[C@@H]32` [DIACETYLVILASININ], the inhibition at 30 µg/mL in assay [1] was found to be 14.6%. For the same molecule, in [2], the inhibition at 200 µg/mL turned out to be 17.2%.

Consider `CCC(C)C(O)C(=O)O[C@H]1C[C@H]2[C@](C)(C3=CC[C@@H](c4ccoc4)[C@@]31C)[C@H](OC(C)=O)C[C@H]1C(C)(C)OC(=O)C[C@H](OC(C)=O)[C@@]12C` (stereo partly specified) [MUNRONOID K], for which the inhibition at 20 µg/mL in assay [3] was determined as 38.7%. In addition, the inhibition at 30 µg/mL in assay [1] is 51.9%; in assay [8], 67.2%. Moreover, the inhibition at 15 µg/mL in assay [4] is 28.6%. This molecule also yielded an inhibition at 200 µg/mL in assay [2] of 55.6%. Besides, the inhibition at 25 µg/mL in [5] came to 45.7%. In addition, the inhibition at 5 µg/mL in assay [6] worked out at 6.5%. Also, the inhibition at 10 µg/mL in assay [7] is 18.7%. Besides, the IC50 in assay [9] came to 28.3 µg/mL (≈ 44 µM).

Take `CNCC(=O)N[C@@H](CO)C(=O)N[C@H]1[C@H](O)[C@@H](O)[C@H](n2ccc(N)nc2=O)O[C@@H]1C(N)=O` [NINGNANMYCIN]: the inhibition at 20 µg/mL in assay [3] worked out at 32.1%. Also, the inhibition at 30 µg/mL is 42.6% in [1] and 56.5% in assay [8]. In addition, in assay [4], the inhibition at 15 µg/mL was found to be 30.3%. Moreover, at 200 µg/mL the inhibition in assay [2] was 42.1%. Further, the inhibition at 25 µg/mL in assay [5] was 38.3%. Also, the inhibition at 10 µg/mL in assay [7] stood at 25%. In assay [9], this molecule returned an IC50 of 52.1 µg/mL (≈ 117 µM).

On to `C/C=C(\C)C(=O)O[C@H]1C[C@@H](OC(C)=O)[C@@]2(C)CO[C@H]3[C@@H](O)[C@@]4(C)C5=C[C@@H](O)[C@@H](c6ccoc6)[C@]5(C)[C@@H](OC)C[C@@H]4[C@]1(C)[C@@H]32` [MUNRONOID N], for which, in [3], the inhibition at 20 µg/mL worked out at 37.9%. The inhibition at 30 µg/mL in assay [1] stood at 52%; in [8], 30.2%. The inhibition at 15 µg/mL in [4] is 26.4%. Further, the inhibition at 200 µg/mL in [2] came out at 24.5%. Moreover, the inhibition at 25 µg/mL in [5] was 44.6%. Further, the inhibition at 5 µg/mL in assay [6] was 8.3%. For the same molecule, the inhibition at 10 µg/mL in assay [7] worked out at 16.5%. For the same molecule, the IC50 in assay [9] is 27.9 µg/mL (≈ 46.6 µM).

In the case of `CC(=O)O[C@H]1C[C@H]2[C@](C)(C3=CC[C@@H](c4ccoc4)[C@@]31C)[C@H](OC(=O)C=C(C)C)C[C@H]1C(C)(C)OC(=O)C[C@H](OC(C)=O)[C@@]12C` [MUNRONOID M], in assay [3], the inhibition at 20 µg/mL is 33.5%. For the same molecule, the inhibition at 30 µg/mL in assay [1] came out at 45.4%; in [8], 45.7%. Also, the inhibition at 15 µg/mL in assay [4] came out at 22.6%. In [2], this molecule registered an inhibition at 200 µg/mL of 29.3%. Besides, in assay [5], the inhibition at 25 µg/mL came to 42.9%. For the same molecule, the inhibition at 10 µg/mL in [7] amounted to 11.5%. Moreover, the IC50 in [9] is 37 µg/mL (≈ 60.6 µM).

Turning to `C=C1[C@@H]([C@@]2(C)C=CC(=O)OC(C)(C)[C@@H]2CC(=O)OC)[C@@H](OC(C)=O)[C@H](OC(C)=O)[C@@]2(C)[C@H](C3=CC(=O)OC3)C[C@H]3O[C@]132` [MUNRONOID O], in assay [3], the inhibition at 20 µg/mL was determined as 42.8%. The inhibition at 30 µg/mL in assay [1] and in assay [8] was 64.2% each time. In addition, the inhibition at 15 µg/mL in assay [4] worked out at 33.4%. Moreover, 200 µg/mL produced 50.2% inhibition in [2]. For the same molecule, in [5], the inhibition at 25 µg/mL was determined as 51.4%. Besides, the inhibition at 5 µg/mL in [6] turned out to be 11.2%. For the same molecule, the inhibition at 10 µg/mL in assay [7] was determined as 24.6%. This molecule also showed an IC50 in assay [9] of 22.2 µg/mL (≈ 37.8 µM).

Take `C=C1[C@@H]([C@@]2(C)C=CC(=O)OC(C)(C)[C@@H]2CC(=O)OC)[C@@H](OC(C)=O)[C@H](OC(C)=O)[C@@]2(C)[C@@H](c3ccoc3)C[C@H]3O[C@]132` [NYMANIA]: the inhibition at 20 µg/mL in assay [3] came out at 40.2%. Besides, the inhibition at 30 µg/mL was 58% in assay [1] and 55.4% in [8]. For the same molecule, the inhibition at 15 µg/mL in [4] was 29.8%. This molecule also came in with an inhibition at 200 µg/mL in assay [2] of 39.2%. Moreover, in assay [5], the inhibition at 25 µg/mL came to 49.8%. Besides, the inhibition at 5 µg/mL in [6] amounted to 8.3%. For the same molecule, in [7], the inhibition at 10 µg/mL is 19.6%. The molecule also came in with a half-maximal inhibitory concentration (IC50) in [9] of 22.3 µg/mL (≈ 39.1 µM).

In the case of `CC(=O)O[C@H]1C[C@H]2[C@](C)(C3=CC[C@@H](c4ccoc4)[C@@]31C)[C@H](OC(C)=O)C[C@H]1C(C)(C)OC(=O)C[C@H](OC(C)=O)[C@@]12C` [MUNRONOID L], the inhibition at 20 µg/mL in assay [3] was 35.8%. The inhibition at 30 µg/mL was determined as 47.7% in [1] and 54.4% in assay [8]. For the same molecule, in assay [4], the inhibition at 15 µg/mL was determined as 25.7%. In assay [2], this molecule displayed an inhibition at 200 µg/mL of 34.6%. Further, the inhibition at 25 µg/mL in assay [5] was determined as 43.9%. Also, in assay [6], the inhibition at 5 µg/mL came out at 4.4%. Besides, the inhibition at 10 µg/mL in assay [7] stood at 15.3%. In addition, it took 34.6 µg/mL (≈ 60.6 µM) to reach half-maximal inhibition in assay [9] (IC50).

For `C=C1[C@@H]([C@@]2(C)C=CC(=O)O[C@](C)(COC(C)=O)[C@@H]2CC(=O)OC)[C@@H](OC=O)[C@H](OC(=O)[C@H](O)[C@H](C)CC)[C@@]2(C)[C@@H](c3ccoc3)C[C@H]3O[C@]132` [MOMBASOL], the inhibition at 30 µg/mL came out at 25.9% in assay [1] and 39.3% in assay [8]. For the same molecule, in [2], the inhibition at 200 µg/mL was 27.7%.
